This is a sample that favours compounds with a hit; in the whole collection about 2.9% have one here.
hiPSC survival: enhancers of single-cell hiPSC survival, primary screen, ATPlite luminescence | 100% = ROCK inhibitor wells, 0% = DMSO | survival enhancement, % at 20 µM | actives 0.044% (n = 360,000); in the data active = survival enhancement above about 18%;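 note: cells exposed to compounds for 16 hours before the ATP read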
H9c2 TAG inh: inhibitors of triacylglycerol accumulation, primary screen, cell-based, uHTS, fluorescence, H9c2. H9c2 cells, Nile Red lipid (TAG) fluorescence; cells loaded with 200 µM oleic acid. inhibition, % at 12.5 µM. actives 0.66% (n = 230,000);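 active = pattern-corrected inhibition of lipid staining of at least 50% with the nuclear-stain viability signal not falling by more than 50%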;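 note: 0% = DMSO wells and 100% = triacsin C control wells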
NR1D1 modulator: modulators of Rev-erb alpha DNA binding, primary screen, biochemical, FITC-DNA, fluorescence polarization, uHTS. Nuclear receptor subfamily 1 group D member 1 (Homo sapiens), P20393. Rev-erbα–FITC-DNA binding, 90 min. activity, % at 10 µM. actives 0.79% (n = 370,000). AID 1259318, 2017;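 active = activity above about 14%, limit read from the data; passing the limit was not always enough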;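 note: 0% = DMSO wells with 35 nM protein and 100% = DMSO wells with 750 nM protein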
Target sequence (P20393 whole entry, looked up): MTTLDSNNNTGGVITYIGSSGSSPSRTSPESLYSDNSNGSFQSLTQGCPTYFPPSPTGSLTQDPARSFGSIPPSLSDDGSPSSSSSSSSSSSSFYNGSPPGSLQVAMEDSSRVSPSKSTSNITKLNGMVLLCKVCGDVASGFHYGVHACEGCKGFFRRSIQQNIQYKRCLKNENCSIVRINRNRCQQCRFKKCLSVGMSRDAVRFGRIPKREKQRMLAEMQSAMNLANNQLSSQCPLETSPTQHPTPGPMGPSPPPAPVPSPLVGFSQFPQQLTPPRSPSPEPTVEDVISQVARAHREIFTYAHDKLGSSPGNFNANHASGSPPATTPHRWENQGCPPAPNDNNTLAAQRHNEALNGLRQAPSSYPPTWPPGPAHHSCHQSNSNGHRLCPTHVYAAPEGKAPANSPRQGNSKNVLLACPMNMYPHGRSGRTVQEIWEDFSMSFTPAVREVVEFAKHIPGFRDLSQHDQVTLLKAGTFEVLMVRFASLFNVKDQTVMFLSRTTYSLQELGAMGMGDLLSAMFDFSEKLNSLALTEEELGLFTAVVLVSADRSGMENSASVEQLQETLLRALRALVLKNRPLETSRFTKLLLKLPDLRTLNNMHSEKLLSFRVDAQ
T cruzi repl: inhibitors of intracellular T. cruzi growth, primary screen, luminescence, NIH3T3 host cells; actives 1.4% (n = 300,000); AID 1885, 2009; inhibition, % (concentration not given with the values); T. cruzi beta-gal in NIH3T3, 90 h;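 active = mean inhibition across valid replicates above about 55%, limit read from the data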;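 note: signal also drops with host cell toxicity which is not excluded here; 0% = plate median of DMSO wells and 100% = zero luminescence signal; higher percent means less beta-gal luminescence so fewer parasites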
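Assay system: NIH/3T3 fibroblasts plus reporter T. cruzi. Amount: NIH/3T3 cells, 5,000 per well. Buffer or medium: DMEM, 2% fetal bovine serum. Doses: compound pinned at 50 nL/well, DMSO. Schedule: ≥90 h infection period, 3 h prior cell attachment. Signal: luminescent β-galactosidase signal after 60 min lysis. Read-out: parasite load inhibition, %.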
beta cell repl: inducers of MIN6 beta-cell proliferation, primary screen, ATP luminescence, uHTS. MIN6 cells proliferation, ATPlite luminescence, 48 h; cells starved in 0.2% serum; 100% = growth in 10% serum. proliferation, % at 10 µM. actives 0.29% (n = 330,000). AID 2380, 2010;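 active = compounds whose signal lies at least 3.5 SD above the mean of all wells on their plate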;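 note: 0% = DMSO-treated cells in low-serum medium and 100% = 10% serum control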
PG9 Ab binder: binders of HIV-1 gp120 antibody PG9, primary screen, biochemical, TR-FRET; HIV-1 gp120 / PG9 antibody interaction; TR-FRET gp120-PG9 antibody binding; inhibition, % at 6.7 µM; actives 0.43% (n = 360,000); in the data active = inhibition above about 8.5%
The depositor's hits bear a star; nt = not tested or not shown; ! = not active in a repeat.

SMILES	hiPSC survival	H9c2 TAG inh	NR1D1 modulator	T cruzi repl	beta cell repl	PG9 Ab binder
CCOC(=O)C(NC(=O)NCc1ccccc1)(OCC)C(F)(F)F (centres undefined)	-2	nt	-4	-1	-2	0
CC(C)NC(=O)C1(C)CCN1C(=O)C1(c2ccccc2)CCCC1 (centres undefined)	8	8	2	nt	nt	2
Cc1cccc(C)c1NC(=S)N(Cc1ccccc1)Cc1cccnc1	0	3	3	79*	-2	1
O=C(c1csc2c1CCCC2)N1CCCCC1	-3	-9	1	13	-3	-1
COc1ccc(-c2csc(N(CCCN(C)C)C(=O)c3ccc(C)cc3)n2)cc1	-1	20	8	39	-4	-1
COc1cccc(NC(=S)N2CCn3cccc3C2c2cccnc2)c1 (centres undefined)	0	-6	-2	76*	1	2
O=S(=O)(NCC(c1cccnc1)N1CCN(c2ccccc2)CC1)c1cc(F)ccc1F (centres undefined)	0	nt	3	76*	-3	-1
Cc1ccc(C)c(N2CCN(S(=O)(=O)c3c(C)noc3/C=C/N(C)C)CC2)c1	-2	14	2	17	-4	-3
Cc1cc(C)c(Cc2c(C)nc3c(C(=O)NCc4ccco4)cnn3c2C)c(C)c1	0	nt	-5	59*	-5	0
COc1ccc(CCn2c(-c3cc([N+](=O)[O-])cc([N+](=O)[O-])c3)nc3nc4ccccc4nc32)cc1	2	nt	-5	57*	-2	-1
C#CCOCCOCCOCCNc1nc(N2CCN(C(=O)[C@H](CCCCN)n3cc(CN)nn3)CC2)nc(N2CCN(C(=O)[C@H](CCCCN)n3cc([C@@H](N)CC(N)=O)nn3)CC2)n1	-2	-13	-8	nt	nt	0
Cc1c(OCc2ccc([N+](=O)[O-])cc2)ccc2c3c(c(=O)oc12)CCC3	0	nt	0	2	0.0*	-1
Cc1cccc(Cn2c(NCC(C)O)nc3c2c(=O)n(C)c(=O)n3C)c1 (centres undefined)	-2	-3	-2	-11	0	-2
CC[n+]1c(/C=C/N(C)c2ccccc2)oc2ccccc21	0	nt	1	78*	0	0
COc1ccc(C(=O)C/C(=C\C(=O)c2ccc(C)cc2)c2ccccc2)cc1	0	9	-8	64*	-5	0
COc1cccc(-c2nc(C(N)=O)c3[nH]c(=O)n(-c4ccccc4)c3n2)c1OC	-1	21	-11	2	5	2
CC(=O)N1CCOCCOCCOCC1	0	4	-9	-8	0	0
CCOC(=O)CSc1nc2ccsc2c(=O)n1C1CCN(C(=O)OCC)CC1	7	nt	-6	13	1	nt
COc1ccccc1/C=C/c1ccc2cccc(O)c2n1	0	nt	0	56*	-5	1
O=C(Nc1ncccc1O)c1ccc2c(c1)OCCO2	0	-31	-9	-9	-3	-2
NS(=O)(=O)c1ccc(N=Nc2ccc(O)c3ncccc23)cc1	0	nt	-5	66*	-4	-17
CCN(CC)c1ccc(N=Cc2ccc(N(CC)CC)cc2O)cc1	-1	nt	0	74*	-4	-8
O=C(c1ccccc1)c1ccc(NCCCn2ccnc2)c([N+](=O)[O-])c1	-1	nt	3	56*	3	-2
COc1ccc(OCCCC(=O)Nc2nc(-c3ccccn3)cs2)cc1	0	20	-3	62*	-5	-2
O=C(Nc1ccc(Oc2ccccc2)cc1)C1CCN(c2c3c(nc4ncnn24)CCC3)CC1	11	1	3	10	-6	0
SMILES	hiPSC survival	H9c2 TAG inh	NR1D1 modulator	T cruzi repl	beta cell repl	PG9 Ab binder
O=C(CN1CCC(c2nc3ccccc3s2)CC1)NCc1cccs1	1	nt	-10	68*	-5	2
COc1ccccc1CN1CCN(Cc2nc(-c3ccccc3)no2)CC1	2	-29	-8	53	3	-1
COc1ccccc1/C=C/C(=O)OCC(=O)c1c[nH]c2ccccc12	2	9	-7	nt	-3	-1
Cc1ccc(NC(=O)c2cc(N3C(=O)C=CC3=O)ccc2N2CCOCC2)cc1Cl	0	nt	4	55*	nt	0
CCCCN(C)CCCNC(=O)Cn1cc2c(n1)-c1c(oc(C(=O)N3CCCC3)c1C)CC2	-2	4	-2	nt	nt	0
COc1ccc(C(C(=O)NC(C)(C)C)N(CCC(C)C)C(=O)CCC(=O)Nc2cc(C)on2)cc1 (centres undefined)	-1	nt	-1	20	0	0
Fc1ccccc1/C=C1\CCCC2=C1NC(=S)NC2c1ccccc1F (centres undefined)	-2	-14	-3	34	-5	1
CC(C)(C)CC(=O)NCCc1csc(-c2ccccc2)n1	0	-9	-2	61*	-3	-1
O=c1c2c([N+](=O)[O-])cc([N+](=O)[O-])cc2sn1Cc1ccccc1	0	nt	6	57*	-5	0
CC(=O)c1c(O)c(C)c(O)c2c1OC1=CC(=O)C(C(C)=O)C(=O)[C@@]12C (some centres undefined)	1	nt	4	-9	-5	-3
O=C(c1ccc(Cl)cc1)[C@@H]1[C@@H]2C(=O)N(c3ccc(Cl)cc3)C(=O)[C@@H]2C2c3ccccc3C=NN21 (some centres undefined)	1	nt	2	-4	-4	0
CCC(=O)NC(NC(=S)Nc1c(C)n(C)n(-c2ccccc2)c1=O)C(Cl)(Cl)Cl (centres undefined)	1	nt	3	3	0	-1
O=C(CN(Cc1cccs1)S(=O)(=O)c1ccc(S(=O)(=O)NC2CCCCC2)cc1)Nc1ccccc1	1	nt	2	57*	0	0
COc1cccc(NC(=O)CSC(N)=O)c1	0	nt	-1	-5	-2	1
O=C(COC(=O)c1ccc2ccccc2c1O)NCC(F)(F)F	-1	-4	6	2	-2	0
CCOC(=O)c1c(-c2ccc(OC)cc2)csc1/N=C/N(C)C	4	6	-3	-19	3	-1
C=CCNCCOCCOc1ccc(C)cc1Br	-1	nt	-3	56*	0	1
Cc1cc(C)c(C#N)c(SCC(=O)Nc2cc(C)on2)n1	0	-4	6	nt	0	0
Cc1nn(Cc2ccc(C(=O)Nc3ccc(C(=O)OC(C)C)cc3)o2)c(C)c1Cl	-1	nt	13	55*	-4	-2
O=C(OCc1cccc(Cl)c1)c1cc(S(=O)(=O)N2CCCCC2)ccc1N1CCOCC1	1	-23	-2	10	-4	-1
OCCNc1c2ccccc2nc2ccccc12	-3	26	-3	59*	3	-2
Cc1cccc(OCCn2ccnc2)c1	2	nt	-5	0	0	-1
CC(=O)Nc1ccc(Nc2nc(C)nc3c2oc2ccccc23)cc1	0	33	6	6	4	1
